# pEC50: −log10 of the molar value.
# Legend:
# L5178Y = assay: Compound was tested for inhibition of rhodamine 123 efflux in mdr 1 transfectant L5178Y VMDRI C.06 mouse lymphoma cells; format: functional, cell-based
# Method in brief: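 Cells at 1 × 10⁶/mL in RPMI1640 preloaded with rhodamine 123 (final 0.2 μg/mL, 0.53 μmol/L) for 15 min at 37 °C, then resuspended in 37 °C medium with modulator (eight concentrations, 1:2.5 serial dilution, 3 nM–500 μM). Aliquots taken at 0, 30, 60, 90, 120 s into ice-cold verapamil stop solution. Read by flow cytometry, 5000 events. Vmax/Km from exponential fit, parental-line diffusion subtracted. EC50 from dose–response, mean of ≥5 experiments.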
# [1] = biological target: ATP-dependent translocase ABCB1 (Homo sapiens, UniProt P08183); assay: Compound was tested for inhibition of daunomycin efflux in the resistant human T-lymphoblast cell line CEM vcr1000.; format: functional, cell-based, CCRF-CEM
# Sequence of ATP-dependent translocase ABCB1 (P08183 whole entry): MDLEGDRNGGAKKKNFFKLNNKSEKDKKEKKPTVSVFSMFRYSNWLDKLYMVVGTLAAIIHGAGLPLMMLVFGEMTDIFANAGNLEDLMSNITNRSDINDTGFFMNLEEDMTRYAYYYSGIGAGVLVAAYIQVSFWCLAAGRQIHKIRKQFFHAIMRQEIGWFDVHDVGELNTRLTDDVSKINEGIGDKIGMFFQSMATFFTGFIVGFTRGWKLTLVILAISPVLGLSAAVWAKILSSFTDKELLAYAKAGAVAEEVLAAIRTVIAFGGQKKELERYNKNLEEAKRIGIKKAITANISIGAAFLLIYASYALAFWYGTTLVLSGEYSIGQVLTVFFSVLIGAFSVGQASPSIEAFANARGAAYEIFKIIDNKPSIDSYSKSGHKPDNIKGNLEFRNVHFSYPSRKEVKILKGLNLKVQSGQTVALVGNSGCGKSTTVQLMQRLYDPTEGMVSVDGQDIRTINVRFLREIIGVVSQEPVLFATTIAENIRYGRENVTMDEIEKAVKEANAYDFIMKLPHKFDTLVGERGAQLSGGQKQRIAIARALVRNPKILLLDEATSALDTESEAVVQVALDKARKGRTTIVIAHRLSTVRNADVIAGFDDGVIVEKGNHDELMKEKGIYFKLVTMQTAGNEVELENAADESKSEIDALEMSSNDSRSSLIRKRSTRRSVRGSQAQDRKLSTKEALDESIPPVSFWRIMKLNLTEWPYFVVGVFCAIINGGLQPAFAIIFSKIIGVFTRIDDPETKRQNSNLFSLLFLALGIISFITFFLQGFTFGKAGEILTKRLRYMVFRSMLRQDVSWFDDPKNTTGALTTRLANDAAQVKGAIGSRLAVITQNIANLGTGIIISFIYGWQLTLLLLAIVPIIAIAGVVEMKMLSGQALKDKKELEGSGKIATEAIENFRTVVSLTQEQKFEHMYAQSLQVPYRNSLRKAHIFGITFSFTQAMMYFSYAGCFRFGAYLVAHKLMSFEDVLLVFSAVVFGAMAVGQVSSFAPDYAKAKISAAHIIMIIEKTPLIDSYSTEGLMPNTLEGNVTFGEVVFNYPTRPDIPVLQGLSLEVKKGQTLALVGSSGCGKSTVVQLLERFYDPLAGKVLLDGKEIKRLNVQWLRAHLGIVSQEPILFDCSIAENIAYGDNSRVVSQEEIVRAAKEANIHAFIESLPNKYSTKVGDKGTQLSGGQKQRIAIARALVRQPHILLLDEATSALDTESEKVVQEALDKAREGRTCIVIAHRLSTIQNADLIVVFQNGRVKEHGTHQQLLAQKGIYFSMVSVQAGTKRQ
Compound,pEC50 (L5178Y),pEC50 [1]
CCCNCC(O)Cn1c(C)c(C(=O)c2ccccc2)c(=O)n1-c1ccccc1 (centres undefined),4.19,4.55
CCCNc1c(C(=O)CCc2ccccc2)c(C)nn1-c1ccccc1,,5.08
CCCCNCC(O)Cn1c(C)c(C(=O)CCc2ccccc2)c(=O)n1-c1ccccc1 (centres undefined),5.40,5.57
Cc1c(C(=O)c2ccccc2)c(=O)n(-c2ccccc2)n1CC(O)CNC(C)C (centres undefined),3.65,4.08
Cc1c(C(=O)c2cccs2)c(=O)n(-c2ccccc2)n1CC(O)CNC(C)C (centres undefined),3.19,3.91
Cc1c(C(=O)c2ccccc2)c(=O)n(C)n1CC(O)CN(C(C)C)C(C)C (centres undefined),,4.62
Cc1c(C(=O)c2ccccc2)c(=O)n(-c2ccccc2)n1CC(O)CN(C(C)C)C(C)C (centres undefined),4.66,4.90
Cc1ccccc1N1CCN(CC(O)Cn2c(C)c(C(=O)CCc3ccccc3)c(=O)n2-c2ccccc2)CC1 (centres undefined),,6.68
Cc1nn(C)c(OCC(O)CN(C(C)C)C(C)C)c1C(=O)c1ccccc1 (centres undefined),,5.92
CCC/N=C(\CCc1ccccc1)c1c(C)[nH]n(-c2ccccc2)c1=O,,5.42
CCC/N=C(\c1ccccc1)c1c(C)[nH]n(C)c1=O,,3.56
CC1=NN(c2ccccc2)C(=O)/C1=C(/c1ccccc1)N1CCN(c2ccccc2C)CC1,,6.17
Cc1ccccc1N1CCN(CC(O)Cn2c(C)c(C(=O)c3ccccc3)c(=O)n2-c2ccccc2)CC1 (centres undefined),5.61,6.05
Cc1c(C(=O)c2cccs2)c(=O)n(-c2ccccc2)n1CC(O)CNC(C)(C)C (centres undefined),4.02,4.14
CCCNCC(O)Cn1c(C)c(C(=O)c2cccs2)c(=O)n1-c1ccccc1 (centres undefined),3.76,4.14
Cc1c(C(=O)CCc2ccccc2)c(=O)n(-c2ccccc2)n1CC(O)CNC(C)C (centres undefined),4.47,4.93
Cc1c(C(=O)c2ccccc2)c(=O)n(-c2ccccc2)n1CC(O)CNC(C)(C)C (centres undefined),3.78,4.09
Cc1nn(-c2ccccc2)c(OCC(O)CN(C(C)C)C(C)C)c1C(=O)c1ccccc1 (centres undefined),5.65,5.97
CCCNCC(O)Cn1c(C)c(C(=O)CCc2ccccc2)c(=O)n1-c1ccccc1 (centres undefined),4.82,5.20
CCCNc1c(C(=O)c2ccccc2)c(C)nn1-c1ccccc1,,4.96
Cc1c(C(=O)CCc2ccccc2)c(=O)n(-c2ccccc2)n1CC(O)CNC(C)(C)C (centres undefined),4.75,5.11
